Laboratory results as given in ChEMBL document CHEMBL4428080, “Discovery and Pharmacological Characterization of Novel Quinazoline-Based PI3K Delta-Selective Inhibitors” (ACS Med Chem Lett, 2016).
Converted amounts (≈) assume the structure as drawn.

Experiments:
[1] = Octanol/water partition coefficient, log P of the compound by high-throughput assay; type: physicochemical
[2] = Equilibrium solubility of the compound at pH 6.8 by high-throughput assay; type: physicochemical; conditions: buffer
How it was run: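 High-throughput equilibrium solubility determination at pH 6.8, reported in mM.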

[3] = Volume of distribution at steady state in Sprague-Dawley rat at 1 mg/kg, iv by HPLC method; type: ADME, organism-based; conditions: in vivo, read-out: Vdss
[4] = Dose normalized AUC in Sprague-Dawley rat at 1 mg/kg, iv by HPLC method; type: ADME, organism-based; conditions: in vivo
[5] = Dose normalized AUC in Sprague-Dawley rat at 3 mg/kg, po by HPLC method; type: ADME, organism-based; conditions: in vivo
[6] = Oral bioavailability in Sprague-Dawley rat at 3 mg/kg by HPLC method; type: ADME, organism-based; conditions: in vivo
How it was run: (§1)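 Oral PK in Sprague Dawley rats at 3 or 30 mg/kg and in dogs at 0.3 mg/kg. Dose-normalized parameters are scaled to 1 mg·kg^-1.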

[7] = Dose normalized Cmax in Sprague-Dawley rat at 3 mg/kg, po by HPLC method; type: ADME, organism-based; conditions: in vivo; how it was run: as §1
[8] = Tmax in Sprague-Dawley rat at 3 mg/kg, po by HPLC method; type: ADME, organism-based; conditions: in vivo; how it was run: as §1
[9] = Dose normalized AUC in Sprague-Dawley rat at 30 mg/kg, po by HPLC method; type: ADME, organism-based; conditions: in vivo; how it was run: as §1
[10] = Oral bioavailability in Sprague-Dawley rat at 30 mg/kg by HPLC method; type: ADME, organism-based; conditions: in vivo; how it was run: as §1
[11] = Dose normalized Cmax in Sprague-Dawley rat at 30 mg/kg, po by HPLC method; type: ADME, organism-based; conditions: in vivo; how it was run: as §1
[12] = Tmax in Sprague-Dawley rat at 30 mg/kg, po by HPLC method; type: ADME, organism-based; conditions: in vivo; how it was run: as §1
[13] = Volume of distribution at steady state in Beagle dog at 0.1 mg/kg, iv by HPLC method; type: ADME, organism-based, Canis lupus familiaris; conditions: in vivo, read-out: Vdss
[14] = Dose normalized AUC in Beagle dog at 0.1 mg/kg, iv by HPLC method; type: ADME, organism-based, Canis lupus familiaris; conditions: in vivo
[15] = Dose normalized AUC in Beagle dog at 0.3 mg/kg, po by HPLC method; type: ADME, organism-based, Canis lupus familiaris; conditions: in vivo; how it was run: as §1
[16] = Oral bioavailability in Beagle dog at 0.3 mg/kg by HPLC method; type: ADME, organism-based, Canis lupus familiaris; conditions: in vivo; how it was run: as §1
[17] = Dose normalized Cmax in Beagle dog at 0.3 mg/kg, po by HPLC method; type: ADME, organism-based, Canis lupus familiaris; conditions: in vivo; how it was run: as §1
[18] = Tmax in Beagle dog at 0.3 mg/kg, po by HPLC method; type: ADME, organism-based, Canis lupus familiaris; conditions: in vivo; how it was run: as §1
[19] = Drug uptake in Lewis rat blood at 30 mg/kg, po administered as single dose by LC-MS analysis; type: ADME, organism-based; conditions: in vivo, read-out: Drug uptake
How it was run: (§2)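 Lewis rats received a single oral dose of 30 mg/kg. Blood was collected at various time points and drug levels were determined.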

[20] = Tmax in Lewis rat blood at 30 mg/kg, po administered as single dose by LC-MS analysis; type: ADME, organism-based; conditions: whole blood; how it was run: as §2

logP [1]	solubility thermodynamic [2] [µM]	SMILES	other results
1.9	800 (≈ 397 µg/mL)	COc1ccc(-c2ccc3ncnc(-c4cccc(C(=O)N5CCN(C(C)=O)CC5)c4)c3c2)cc1OC	
2.8	210 (≈ 103 µg/mL)	COc1ncc(-c2ccc3ncnc(-c4cccc(C(=O)N5CCN(C(C)=O)CC5)c4)c3c2)cc1C#N	Vd [3]: 2 L/kg; AUC/dose [4]: 2315 nM·h; AUC/dose [5]: 500 nM·h; bioavailability [6]: 22%; Cmax/dose [7]: 48 nM; Tmax [8]: 3.5 h; AUC/dose [9]: 237 nM·h; bioavailability [10]: 10%; Cmax/dose [11]: 20 nM; Tmax [12]: 5.3 h; Vd [13]: 1 L/kg; AUC/dose [14]: 2798 nM·h; AUC/dose [15]: 1188 nM·h; bioavailability [16]: 42%; Cmax/dose [17]: 440 nM; Tmax [18]: 48 min; concentration [19]: 5 µM; Tmax [20]: 2 h
3.9	850 (≈ 431 µg/mL)	COc1ncc(-c2ccc3ncnc(-c4cccc(C(=O)N5CCN(C)CC5)c4)c3c2)cc1C(F)(F)F	
1.9	420 (≈ 195 µg/mL)	COc1ncc(-c2ccc3ncnc(-c4cccc(C(=O)N5CCN(C)CC5)c4)c3c2)cc1C#N	
3.1	380 (≈ 203 µg/mL)	COc1ncc(-c2ccc3ncnc(-c4cccc(C(=O)N5CCN(C(C)=O)CC5)c4)c3c2)cc1C(F)(F)F	

Continued, compound first:

SMILES	logP [1]	solubility thermodynamic [2] [µM]	other results
COc1ccc(-c2ccc3ncnc(-c4cccc(C(=O)N5CCN(C(C)=O)CC5)c4)c3c2)cn1	2.7	> 1000	
CN1CCN(C(=O)c2cccc(-c3ncnc4ccc(-c5cnc6ccccc6c5)cc34)c2)CC1	3.1	> 1000	
COc1ccc(-c2ccc3ncnc(N4CCC[C@H](C(=O)N5CCN(C)CC5)C4)c3c2)cn1		> 1000	
COc1ccc(-c2ccc3ncnc(-c4cncc(C(=O)N5CCN(C)CC5)c4)c3c2)cn1	1.9	> 1000	
CC(=O)N1CCN(C(=O)c2cccc(-c3ncnc4ccc(-c5cnc6ccccc6c5)cc34)c2)CC1	2.8	610 (≈ 297 µg/mL)	
COc1ccc(-c2ccc3ncnc(-c4cccc(C(=O)N5CCN(C)CC5)c4)c3c2)cn1	2.2	> 1000	
COc1ccc(-c2ccc3ncnc(-c4cccc(C(=O)N5CCN(C)CC5)c4)c3c2)cc1OC	2.8	850 (≈ 398 µg/mL)	
